Source: ChEMBL document CHEMBL4732137, “Insight on [1,3]thiazolo[4,5-e]isoindoles as tubulin polymerization inhibitors” (Eur J Med Chem, 2021)
Activity calls are given as the source filed them. The calls are words filed in the database; no cut-off is given here.

Experiments:
HeLa [1] = assay: Cell cycle arrest in human HeLa cells assessed as increase in cyclin B1 expression at 10 uM measured after 24 hrs by Western blot analysis; format: functional, cell-based
Procedure, shortened: (§1)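 HeLa cells treated 24 h at 1 or 10 µM, washed in cold PBS, lysed on ice 30 min, protein quantified by BCA; western blot for cdc25c, p-cdc2 Y15 and cyclin B1, membranes stripped and reprobed for vinculin as loading control.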

HeLa [2] = assay: Induction of apoptosis in human HeLa cells assessed as increase in necrotic cells at 10 uM measured after 48 hrs by Annexin V-FITC/propidium iodide staining based flow cytometry; format: functional, cell-based
Procedure, shortened: (§2)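 HeLa cells incubated 24 or 48 h at the stated concentrations, double stained with annexin V-FITC and PI, and surface phosphatidylserine measured by flow cytometry to separate live, early apoptotic, late apoptotic and necrotic cells; mean ± SEM of three independent experiments; p vs control.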

HeLa [3] = assay: Induction of apoptosis in human HeLa cells assessed as increase in PARP cleavage at 10 uM measured after 24 hrs by Western blot analysis; format: functional, cell-based
Procedure, shortened: (§3)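 After 24 h exposure of HeLa cells to 1 or 10 µM, lysates were blotted for cleaved caspase-9 and PARP; primary antibodies 2 h at room temperature, peroxidase secondary 1 h, ECL detection, vinculin reprobe for equal loading.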

HeLa [4] = assay: Induction of apoptosis in human HeLa cells assessed as increase in caspase-9 activation at 10 uM measured after 24 hrs by Western blot analysis; format: functional, cell-based; procedure, shortened: as §3
HeLa [5] = assay: Cell cycle arrest in human HeLa cells assessed as increase in accumulation at G2/M phase measured after 24 hrs by propidium iodide staining based flow cytometry; format: functional; conditions: dose 0.1-10 µM
Procedure, shortened: (§4)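 HeLa cells exposed 24 h at 0.1, 1 and 10 µM; fixed, labelled with propidium iodide and analysed by flow cytometry for the fraction in each cycle phase; mean ± SEM of three experiments.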

[6] = Antiproliferative activity against human Panel NCI-57 (57 carcinoma cell lines) measured after 48 hrs by SRB assay; format: functional
Procedure, shortened: (§5)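 Full NCI human tumor cell line panel; selected compounds tested at five doses, 10^-4 to 10^-8 M, with growth inhibition summarised as the mean graph mid-point (MG_MID) across the panel.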

HeLa [7] = assay: Induction of apoptosis in human HeLa cells at 10 uM measured after 48 hrs by Annexin V-FITC/propidium iodide staining based flow cytometry; format: functional, cell-based; procedure, shortened: as §2
HeLa [8] = assay: Cell cycle arrest in human HeLa cells assessed as accumulation at G2/M phase at 10 uM measured after 24 hrs by propidium iodide staining based flow cytometry relative to control; format: functional; procedure, shortened: as §4
HeLa [9] = assay: Cell cycle arrest in human HeLa cells assessed as reduction in accumulation at S phase at 0.1 to 10 uM measured after 24 hrs by propidium iodide staining based flow cytometry; format: functional; conditions: dose 0.1-10 µM; procedure, shortened: as §4
HeLa [10] = assay: Cell cycle arrest in human HeLa cells assessed as reduction in accumulation at G1 phase at 0.1 to 10 uM measured after 24 hrs by propidium iodide staining based flow cytometry; format: functional; conditions: dose 0.1-10 µM; procedure, shortened: as §4
[11] = Inhibition of bovine brain tubulin assembly by turbidimetry based spectrophotometric method; parameters: species or system Bos taurus
HeLa [12] = assay: Cell cycle arrest in human HeLa cells assessed as reduction in phosphorylated cdc2 expression at 10 uM measured after 24 hrs by Western blot analysis; format: functional, cell-based; procedure, shortened: as §1
HeLa [13] = assay: Cell cycle arrest in human HeLa cells assessed as reduction in total cdc25c expression at 10 uM measured after 24 hrs by Western blot analysis; format: functional, cell-based; procedure, shortened: as §1
HeLa [14] = assay: Induction of apoptosis in human HeLa cells assessed as increase in annexin-V positive cells at 10 uM measured after 24 hrs by Annexin V-FITC/propidium iodide staining based flow cytometry; format: functional, cell-based; procedure, shortened: as §2
HeLa [15] = assay: Induction of mitochondrial potential loss in human HeLa cells measured after 24 to 48 hrs by JC1 staining based flow cytometry; format: functional, cell-based; conditions: dose 1-10 µM, time 24-48 hrs
Procedure, shortened: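 Mitochondrial membrane potential in HeLa cells after 24 or 48 h at 1 and 10 µM; JC-1 staining, excitation 490 nm, monomer emission at 530 nm versus aggregate at 590 nm […], read by flow cytometry; mean ± SEM, three independent experiments.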

Tubulin (Homo sapiens) [16] = biological target: T1, Tubulin (Homo sapiens) (UniProt P68371+Q9H4B7+P0DPH7+P68366+Q13509+Q71U36+P04350+Q3ZCM7+P07437+P68363+Q9BQE3+Q6PEY2+Q13885+Q9BVA1+Q9BUF5); assay: Inhibition of [3H]colchicine binding to tubulin (unknown origin) at 50 uM by DEAE-cellulose filter method relative to control; format: protein-complex assay
[17] = Antiproliferative activity against human Panel NCI-55 (55 carcinoma cell lines) measured after 48 hrs by SRB assay; format: functional; procedure, shortened: as §5
Tubulin (Homo sapiens) [18] = biological target: T1, Tubulin (Homo sapiens); assay: Inhibition of [3H]colchicine binding to tubulin (unknown origin) at 5 uM by DEAE-cellulose filter method relative to control; format: protein-complex assay
[19] = Antiproliferative activity against human Panel NCI-56 (56 carcinoma cell lines) measured after 48 hrs by SRB assay; format: functional; procedure, shortened: as §5

COc1cc(-c2c3c(cn2S(=O)(=O)c2ccccc2)-c2nc(N)sc2CC3)cc(OC)c1OC
Activity (HeLa [1]): Active | Activity (HeLa [2]): Active | Activity (HeLa [3]): Active | Activity (HeLa [4]): Active | Activity (HeLa [5]): Dose-dependent effect | GI50 [6]: 220 nM | Activity (HeLa [7]): Active | Activity (HeLa [8]): >70% | Activity (HeLa [9]): Active | Activity (HeLa [10]): Active | IC50 [11]: > 20000 nM | Activity (HeLa [12]): Active | Activity (HeLa [13]): Active | Activity (HeLa [14]): Active | Activity (HeLa [15]): Dose-dependent effect

COc1ccc(Cn2c(Br)c3c(c2-c2cc(OC)c(OC)c(OC)c2)CCc2sc(N)nc2-3)cc1
Activity (HeLa [1]): Active | Activity (HeLa [2]): Active | Activity (HeLa [3]): Active | Activity (HeLa [4]): Active | GI50 [6]: 210 nM | Activity (HeLa [7]): Active | Activity (HeLa [8]): >70% | Activity (HeLa [9]): Active | inhibition (Tubulin (Homo sapiens) [16]): 22% | Activity (HeLa [10]): Active | IC50 [11]: > 20000 nM | Activity (HeLa [14]): Active | Activity (HeLa [15]): Dose-dependent effect

COc1ccc(Cn2c(Br)c3c(c2-c2cc(OC)c(OC)c(OC)c2)CCc2sc(NC(C)=O)nc2-3)cc1
GI50 [17]: 610 nM | inhibition (Tubulin (Homo sapiens) [16]): 41% | IC50 [11]: 12000 nM

COc1ccc(Cn2c(Br)c3c(c2Br)-c2nc(N)sc2CC3)cc1
inhibition (Tubulin (Homo sapiens) [18]): 11% | inhibition (Tubulin (Homo sapiens) [16]): 60% | IC50 [11]: 7800 nM | GI50 [19]: 410 nM

Nc1nc2c(s1)CCc1c-2c(Br)n(Cc2ccccc2)c1Br
IC50 [11]: > 20000 nM | GI50 [19]: 530 nM

O=C(Nc1nc2c(s1)CCc1c-2c(Br)n(Cc2ccccc2)c1Br)c1ccccc1
IC50 [11]: > 20000 nM | GI50 [19]: 1200 nM
